Source: ChEMBL document CHEMBL5107946, “SF5- and SCF3-substituted tetrahydroquinoline compounds as potent bactericidal agents against multidrug-resistant persister Gram-positive bacteria” (RSC Med Chem, 2021)
Values after ≈ are worked out from the molar mass of the structure shown. Active and inactive are the calls of the source.

What was measured:
Staphylococcus aureus [1] = assay: Antibacterial activity against methicillin-resistant Staphylococcus aureus ST239 (ARLG 1644) assessed as bacterial growth inhibition incubated for 18 to 20 hrs by CLSI based broth microdilution assay; format: functional; conditions: time 18-20 hrs
How it was run: (§1)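 CLSI broth microdilution; compounds and control antibiotics made up at 10 mg mL−1 in DMSO (stock), serially diluted 1:2 across the plate. Inoculum adjusted to 0.5 McFarland, then diluted 1:100 into wells. Plates incubated static at 37 °C for 18–20 h before MIC read.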

Cell membrane [2] = assay: Induction of cell membrane disruption in Staphylococcus aureus ATCC 25923 at 4 ug/ml incubated for 4 hrs by scanning electron microscopy; conditions: dose 4.0 µg/ml
How it was run: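 Cells grown overnight in TSB, diluted 1:100 and grown to OD600 0.4, then treated for 4 h; bithionol 10 μg mL−1 as positive control, DMSO as negative control. Fixed in chilled 2.5% glutaraldehyde in 0.1 M cacodylate, post-fixed in 1% OsO4, ethanol-dehydrated, dried with HMDS and platinum-coated. Imaged at 5 kV.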

Staphylococcus aureus [3] = assay: Antibacterial activity against methicillin-resistant Staphylococcus aureus ATCC 33592 assessed as fold increase in MIC incubated for 30 days by resistance development based broth microdilution assay; format: functional; conditions: time 30 day
How it was run: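 Multi-step resistance selection over 30 days. MIC determined first. Each day, 5 μL from the turbid well just below the MIC was diluted 1:1000 in CA-MHB and used as inoculum for the next broth microdilution MIC. Resistance defined as a rise of more than four-fold over the starting MIC.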

Cell membrane [4] = assay: Induction of cell membrane permeability in Staphylococcus aureus ATCC 25923 at 2 to 10 ug/ml by DiOC2 dye based flow cytometry assay; conditions: dose 2-10 µg/ml
How it was run: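 Exponential-phase cells (OD600 0.2–0.3) treated at 2 or 10 μg mL−1; bithionol 4 μg mL−1 as positive control. Washed twice in PBS and resuspended in buffer. To-PRO 3 iodide (red) and DiOC2 (green) added and cells analysed at once by flow cytometry. Permeabilization read as the red/green ratio.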

Staphylococcus aureus [5] = assay: Antibacterial activity against Staphylococcus aureus ATCC 25923 assessed as bacterial growth inhibition incubated for 18 to 20 hrs by CLSI based broth microdilution assay; format: functional; conditions: time 18-20 hrs; how it was run: as §1
Staphylococcus aureus [6] = assay: Antibacterial activity against methicillin-resistant Staphylococcus aureus ATCC 33592 assessed as bacterial growth inhibition incubated for 18 to 20 hrs by CLSI based broth microdilution assay; format: functional; conditions: time 18-20 hrs; how it was run: as §1
Staphylococcus aureus [7] = assay: Bactericidal activity against persister methicillin-resistant Staphylococcus aureus ATCC 33592 assessed as reduction in colony forming unit at 1 x MIC incubated for 6 hrs by Time-kill analysis; format: functional, organism-based
How it was run: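 Stationary-phase (persister) time-kill. Overnight TSB culture diluted 1 in 10 in TSB directly (about 2.92 × 10^6 CFU per mL), with no regrowth step. Exposed at 1× or 4× MIC in triplicate at 37 °C. Samples taken at 0, 2, 4 and 6 h, serially diluted in PBS, plated on TSA in duplicate and incubated 18–24 h.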

Staphylococcus aureus [8] = assay: Antibacterial activity against methicillin-resistant Staphylococcus aureus USA300 (ARLG 1570) assessed as bacterial growth inhibition incubated for 18 to 20 hrs by CLSI based broth microdilution assay; format: functional; conditions: time 18-20 hrs; how it was run: as §1
Staphylococcus aureus [9] = assay: Bactericidal activity against methicillin-resistant Staphylococcus aureus ATCC 33592 assessed as reduction in colony forming unit incubated for 20 hrs; format: functional
How it was run: (§2)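 Follows the broth microdilution MIC plate. 4 μL taken from each well without growth, spotted in duplicate on tryptic soy agar and incubated static at 37 °C for 20 h. MBC taken as the concentration giving 99.9% reduction in CFU.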

Staphylococcus aureus [10] = assay: Antibacterial activity against methicillin-resistant Staphylococcus aureus ST239 (ARLG 1665) assessed as bacterial growth inhibition incubated for 18 to 20 hrs by CLSI based broth microdilution assay; format: functional; conditions: time 18-20 hrs; how it was run: as §1
Enterococcus faecalis = assay: Bactericidal activity against vancomycin-resistant Enterococcus faecalis ATCC 51575 assessed as reduction in colony forming unit incubated for 20 hrs; format: functional; how it was run: as §2
Staphylococcus aureus [11] = assay: Antibacterial activity against methicillin-resistant Staphylococcus aureus ST1312 (ARLG 1649) assessed as bacterial growth inhibition incubated for 18 to 20 hrs by CLSI based broth microdilution assay; format: functional; conditions: time 18-20 hrs; how it was run: as §1

FC(F)(F)c1n[nH]cc1[C@@H]1Nc2ccc(S(F)(F)(F)(F)F)cc2[C@H]2[C@@H]3CC[C@@H](C3)[C@H]21
MIC (Staphylococcus aureus [1]): 2 µg/mL (≈ 4.35 µM)
Activity (Cell membrane [2]): Active
fold change (FC) (Staphylococcus aureus [3]): 1
Activity (Cell membrane [4]): Active
MIC (Staphylococcus aureus [5]): 2 µg/mL (≈ 4.35 µM)
MIC (Staphylococcus aureus [6]): 2 µg/mL (≈ 4.35 µM)
Activity (Staphylococcus aureus [7]): Active
MIC (Staphylococcus aureus [8]): 2 µg/mL (≈ 4.35 µM)
MBC (Staphylococcus aureus [9]): 4 µg/mL (≈ 8.71 µM)
MIC (Staphylococcus aureus [10]): 2 µg/mL (≈ 4.35 µM)
MBC (Enterococcus faecalis): 8 µg/mL (≈ 17.4 µM)
MIC (Staphylococcus aureus [11]): 2 µg/mL (≈ 4.35 µM)
